High-throughput results (PubChem)
Only some compounds are listed: those with a hit (about 2.1% of all), similar ones and a draw of the others.
IMP-1 inh = blocks Pseudomonas aeruginosa IMP-1 metallo-beta-lactamase. purified IMP-1, nitrocefin hydrolysis, epi-absorbance fluorescence. inhibition, % at 5.6 µM. hit rate 0.45% among 290,000. AID 1556;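 active = inhibition above the mean plus 3 SD of all compounds in the same screening run, cut at about 4.5% in these data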;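 note: 0% = IMP-1 with DMSO and 100% = DMSO wells lacking enzyme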
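Assay system: purified recombinant IMP-1 beta-lactamase. Input: IMP-1 0.2 nM before substrate addition. Buffer or medium: Zinc- and detergent-supplemented HEPES buffer, pH 7.1. Schedule: 25 °C, 15 min preincubation, 25 min reaction. Signal: Epi-absorbance fluorescence, 480 nm excitation, 530 nm emission. Evaluation: percent inhibition from optical density relative to buffer-blank wells.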
UBC9 SUMO inh = SUMOylation inhibition. P63279. HTRF SUMOylation assay, SAE1/SAE2 + UBC9, in vitro. inhibition, % at 35 µM. hit rate 0.36% among 290,000; in the data active = inhibition above about 50%, passing the limit was not always enough
Target sequence (P63279 whole entry, looked up): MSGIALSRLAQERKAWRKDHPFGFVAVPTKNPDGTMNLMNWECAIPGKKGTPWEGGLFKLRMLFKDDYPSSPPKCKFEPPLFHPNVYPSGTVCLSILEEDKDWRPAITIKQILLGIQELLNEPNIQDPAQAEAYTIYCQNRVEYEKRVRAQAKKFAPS
HCV NS3 hel inh = HCV NS3 helicase inhibition; NS3 helicase DNA unwinding, Cy5 molecular beacon fluorescence; inhibition, % at 10.9 µM; hit rate 0.56% among 290,000; AID 1800;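 active = inhibition above the mean of all tested compounds plus 3 SD, set per campaign, cut at about 35% in these data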;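 note: 0% = DMSO wells and 100% = thioflavine S control wells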
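Measured by: Cy5 fluorescence, 0 and 60 min reads / Assay system: NS3 helicase fragment of HCV / Control set: low DMSO, high thioflavine S at 110 µM / Times: 1 h reaction at 25 °C, ATP-initiated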
FID counter = counter-screen for HCV NS3 helicase inhibitors: DNA intercalator displacement; DNA fluorescent intercalator displacement, fluorescence; inhibition, % at 7.9 µM; hit rate 0.17% among 290,000; in the data active = inhibition above about 37%;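 note: 0% = vehicle and 100% = reference compound; higher means more ethidium bromide displaced from hairpin DNA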
VIM-2 inhibitor = inhibitors of Pseudomonas aeruginosa VIM-2 metallo-beta-lactamase; purified VIM-2, nitrocefin hydrolysis, epi-absorbance fluorescence; inhibition, % at 5.6 µM; hit rate 0.89% among 290,000; AID 1527;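 active = inhibition above the mean of all tested compounds plus 3 SD, cutoff set per screening run, cut at about 7.5% in these data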;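 note: red hydrolysis product quenches plate fluorescence so inhibitors raise well fluorescence; 0% = enzyme with DMSO and 100% = DMSO without enzyme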
* marks the source's active call; other numbers are inactive results.

Screening CC(=O)Nc1cc(OC(C)=O)c2nonc2c1OC(C)=O returned IMP-1 inh -1, UBC9 SUMO inh 101*, HCV NS3 hel inh 7, FID counter 4 and VIM-2 inhibitor 1.
`CCN(CC)C(=O)NC1CC(=O)N(c2ccc(OC)cc2)C1` (stereo not given) gave IMP-1 inh -4, UBC9 SUMO inh -1, HCV NS3 hel inh 4, FID counter -6 and VIM-2 inhibitor -3.
Screening Cc1c2c(n3c(nc4ccccc43)c1C#N)N(CCN(C)C)CC2 returned IMP-1 inh -4, UBC9 SUMO inh 29, HCV NS3 hel inh 1, FID counter 18 and VIM-2 inhibitor 11*.
`O=C(NCc1ccco1)Nc1ccc2snnc2c1` gave IMP-1 inh 0, UBC9 SUMO inh 69*, HCV NS3 hel inh 0, FID counter 0 and VIM-2 inhibitor -2.
COc1cccc(CN2CC(C(=O)NCCc3ccc(C)s3)CCC2=O)c1 (stereo not given) was read as IMP-1 inh -1, UBC9 SUMO inh 8, HCV NS3 hel inh -2, FID counter -26 and VIM-2 inhibitor -2.
CSc1nc2c(c(-c3ccc(O)cc3)c1C#N)CCC2 was read as IMP-1 inh -4, UBC9 SUMO inh 4, HCV NS3 hel inh -8, FID counter -4 and VIM-2 inhibitor 7.8*.
`Cc1ccc2sc(N(CCCN(C)C)C(=O)CCS(=O)(=O)c3ccccc3)nc2c1C` gave IMP-1 inh -2, UBC9 SUMO inh -6, HCV NS3 hel inh -33, FID counter 41* and VIM-2 inhibitor 0.
C=CCn1c(-c2ccccc2OC)n[nH]c1=S was read as IMP-1 inh -2, UBC9 SUMO inh 0, HCV NS3 hel inh 9, FID counter -14 and VIM-2 inhibitor 9.8*.
Screening Cc1c(NC(=O)c2cccnc2Cl)c(=O)n(-c2ccccc2)n1C returned IMP-1 inh 7.0*, UBC9 SUMO inh -7, HCV NS3 hel inh 5, FID counter -7 and VIM-2 inhibitor 0.
CCC1=NN2C(=N)/C(=C\c3ccc(OCCOc4ccc(NC(C)=O)cc4)c(OC)c3)C(=O)N=C2S1 was read as IMP-1 inh -3, UBC9 SUMO inh 17, HCV NS3 hel inh 22, FID counter -17 and VIM-2 inhibitor 10*.
`O=C(CCCn1cnc([N+](=O)[O-])n1)Nc1cccc2ccccc12` gave IMP-1 inh 37*, UBC9 SUMO inh -1, HCV NS3 hel inh -12, FID counter 16 and VIM-2 inhibitor 1.
`Cc1c(-n2c(-c3ccccc3Cl)n[nH]c2=S)c(=O)n(-c2ccccc2)n1C` gave IMP-1 inh -5, UBC9 SUMO inh 4, HCV NS3 hel inh 3, FID counter -8 and VIM-2 inhibitor 74*.
For C/C(=N\NC(=O)c1cc(O)ccc1O)c1cccc(NC(=O)c2cccc(Cl)c2)c1 the results were IMP-1 inh -1, UBC9 SUMO inh 15, HCV NS3 hel inh 24, FID counter -8 and VIM-2 inhibitor -3.
`Cn1c2ccccc2c2nnc(SCC(=O)NC3CCCC3)nc21` gave IMP-1 inh -2, UBC9 SUMO inh -4, HCV NS3 hel inh 6, FID counter -14 and VIM-2 inhibitor 9.2*.
For CCC1(c2ccc(Cl)cc2)NC(=O)N(Cc2ccc(C(=O)OC)cc2)C1=O (stereo not given) the results were IMP-1 inh -4, UBC9 SUMO inh -9, HCV NS3 hel inh -11, FID counter -22 and VIM-2 inhibitor -3.
C#CCOCCOCCOCCNc1nc(N2CCN(C(=O)[C@H](Cc3cc4ccccc4[nH]3)n3cc([C@@H](N)CC(C)C)nn3)CC2)nc(N2CCN(C(=O)[C@H](Cc3cc4ccccc4[nH]3)n3cc([C@@H](N)CC(C)C)nn3)CC2)n1 was read as IMP-1 inh -3, UBC9 SUMO inh -12, HCV NS3 hel inh -29, FID counter 64* and VIM-2 inhibitor 1.
CN(C)CCCNS(=O)(=O)c1ccc(N2CCC(c3ccc(Cl)cc3)=N2)cc1 was read as IMP-1 inh -1, UBC9 SUMO inh 65*, HCV NS3 hel inh -19, FID counter 37* and VIM-2 inhibitor 1.
`CCOC(=O)c1c(NC(=O)COC(=O)c2ccccc2NC)sc(C(=O)N(C)C)c1C` gave IMP-1 inh -3, UBC9 SUMO inh 6, HCV NS3 hel inh -20, FID counter -41 and VIM-2 inhibitor 1.
`CC(C)c1[nH]nc2c1C1(CCN(Cc3ccccc3)CC1)C(C#N)=C(N)O2` gave IMP-1 inh -3, UBC9 SUMO inh -5, HCV NS3 hel inh 0, FID counter -4 and VIM-2 inhibitor 3.
CCCCNC(=O)c1ccc(Cn2c(=S)[nH]c3c([nH]c4ccc(OC)cc43)c2=O)cc1 was read as IMP-1 inh -4, UBC9 SUMO inh 53*, HCV NS3 hel inh 9, FID counter -7 and VIM-2 inhibitor -3.
Screening O=C1NC(c2ccc(Br)cc2)=N/C1=C/c1ccco1 returned IMP-1 inh -1, UBC9 SUMO inh 51*, HCV NS3 hel inh 0, FID counter 7 and VIM-2 inhibitor 0.
For Cc1ccc(N=Nc2ccc(O)c3ncccc23)cc1 the results were IMP-1 inh -4, UBC9 SUMO inh 5, HCV NS3 hel inh 7, FID counter -2 and VIM-2 inhibitor -6.
Screening COc1ccc(Cl)cc1C(=O)OCC(=O)NCCNC(=O)COC(=O)c1cc(Cl)ccc1OC returned IMP-1 inh -2, UBC9 SUMO inh 16, HCV NS3 hel inh -7, FID counter -42 and VIM-2 inhibitor 0.
O=S(=O)(Nc1nc2ccccc2nc1NCc1ccco1)c1ccc(Cl)cc1 was read as IMP-1 inh -2, UBC9 SUMO inh -2, HCV NS3 hel inh 29, FID counter -23 and VIM-2 inhibitor -1.
O=C(CCCc1c[nH]c2ccccc12)Nc1ncccc1O was read as IMP-1 inh -2, UBC9 SUMO inh 0, HCV NS3 hel inh 1, FID counter -6 and VIM-2 inhibitor -2.
O=C(NNS(=O)(=O)c1ccc(F)cc1F)c1csc(-c2cccnc2)n1 was read as IMP-1 inh -2, UBC9 SUMO inh 1, HCV NS3 hel inh 5, FID counter -13 and VIM-2 inhibitor 0.
Cc1c(C)c2ccc(OCC(=O)Nc3ccc(S(N)(=O)=O)cc3)c(C)c2oc1=O was read as IMP-1 inh -1, UBC9 SUMO inh 30, HCV NS3 hel inh 4, FID counter -38 and VIM-2 inhibitor 7.8*.
`Cc1ccccc1NC(=O)CN1C(=O)S/C(=C\c2ccc(-c3cc(C(=O)O)ccc3C)o2)C1=O` gave IMP-1 inh -3, HCV NS3 hel inh 9, FID counter -3 and VIM-2 inhibitor -3.
O=C(Nc1ccc(N2CCOCC2)cc1)c1ccc2nc(-c3ccco3)c(-c3ccco3)nc2c1 was read as IMP-1 inh 1, UBC9 SUMO inh 1, HCV NS3 hel inh 9, FID counter -5 and VIM-2 inhibitor 0.
Screening CCC1CCCCN1C(=O)c1cc(COc2ccc(-n3cncn3)cc2)on1 (stereo not given) returned IMP-1 inh -3, UBC9 SUMO inh 9, HCV NS3 hel inh -5, FID counter -34 and VIM-2 inhibitor -1.
Screening Cc1ccc(-n2ncc(C(=O)Nc3cc(Cl)cc(Cl)c3)c2C2CCNCC2)cc1C returned IMP-1 inh -3, UBC9 SUMO inh -18, HCV NS3 hel inh -69, FID counter 43* and VIM-2 inhibitor 1.
